Measured values of several laboratories.
Each line is one published result; the experiments were not run side by side.
Target: Wee1-like protein kinase (WEE1, Homo sapiens, UniProt P30291)

O=C(NCCCN1CCOCC1)c1ccc(Nc2nccc(-c3cc4ccccc4s3)n2)cc1  remaining binding (binding; competition with immobilised ligand; 1 µM): 67%
C[C@H]1CCN(c2nccc(-c3cnn4ncccc34)n2)C1  remaining binding (binding; 1 µM): 100%
O=C(Nc1c[nH]nc1C(=O)NC1CCNCC1)c1cc(F)cc(F)c1  remaining binding (binding; competition with immobilised ligand; 1 µM): 100%
O=C(O)[C@@H]1[C@@H](Cn2nnc3ccccc3c2=O)CC[C@H]1C(=O)c1ccc(OCCC2CCOCC2)cc1  remaining binding (cell-free assay; competition with immobilised ligand; 1 µM): 93%
CN(CCCC(F)(F)F)c1nccc(-c2cnn3ncccc23)n1  remaining binding (binding; 1 µM): 100%
O=C1CCc2cc(Nc3cc(OC4CCOCC4)c([N+](=O)[O-])cc3Cl)ccc2N1  remaining binding (cell-free assay; competition with immobilised ligand; 1 µM): 99%
Cc1cnn2ncc(-c3ccnc(N(C)C)n3)c2c1  remaining binding (binding; 1 µM): 100%
CCC(=O)N[C@H]1CC[C@@H](C(=O)N(C)c2ccc(-c3nc4ccccc4o3)cc2)C1  remaining binding (cell-free assay; competition with immobilised ligand; 1 µM): 100%
CN(C)c1nccc(-c2cnc3ncccn23)n1  remaining binding (binding; 1 µM): 100%
COc1ncc2cc3ccccc3nc2c1C#N  remaining binding (cell-free assay; competition with immobilised ligand; 5 µM): 98%
COc1cnc(Nc2cccc(S(N)(=O)=O)c2)nc1N1CCN(c2ccccc2)C(=O)C1  remaining binding (binding; competition with immobilised ligand; 1 µM): 98%
Cc1c[nH]c2nccc(Oc3c(F)cc(Nc4cc(Cl)nc(N)n4)cc3F)c12  remaining binding (cell-free assay; competition with immobilised ligand; 0.1 µM): 100%
CC1CCCN1c1nccc(-c2cnn3ncccc23)n1 (stereo not shown)  remaining binding (binding; 1 µM): 100%
CCCOc1ccc([C@@H]2[C@@H](C(=O)O)[C@H](c3ccc4c(c3)OCO4)CN2CC(=O)Nc2c(CC)cccc2CC)cc1  remaining binding (cell-free assay; competition with immobilised ligand; 1 µM): 95%
CCN1CCN(Cc2ccc(C(=O)Nc3ccc(C)c(Oc4ccc5c(c4)CC(=O)N5)c3)cc2C(F)(F)F)CC1  remaining binding (binding; competition with immobilised ligand; 1 µM): 100%
FC(F)(F)Oc1cccc(-c2cnc3ccc(-c4ccncc4)nn23)c1  remaining binding (binding; competition with immobilised ligand; 5 µM): 90%
c1cncc(-c2cccc(Nc3nccc(NC4CCCCC4)n3)c2)c1  remaining binding (binding; competition with immobilised ligand; 10 µM): 90%
N[C@H]1CCN(c2nccc(-c3cnn4ncccc34)n2)C1  remaining binding (binding; 1 µM): 68%
O=C(c1ccc(Nc2nccc(-c3cc4ccccc4s3)n2)cc1)N1CCC(N2CCCC2)CC1  remaining binding (binding; competition with immobilised ligand; 1 µM): 83%
C=CC(=O)N1CCC(C(=O)NCC(=O)N2CCN(c3nc(-c4cnc(N)nc4C(F)F)nc(N4CCOCC4)n3)CC2)CC1  remaining binding (binding; competition with immobilised ligand; 1 µM): 89%
FC(F)(F)c1ccc2c(c1)nc(-c1cccnc1)n2C1CC1  remaining binding (cell-free assay; competition with immobilised ligand; 1 µM): 93%
Cc1cnc(Nc2ccc(C(=O)N3CCC(N4CCCC4)CC3)cc2)nc1-c1cc2ccccc2s1  remaining binding (binding; competition with immobilised ligand; 1 µM): 4.2%
